Active and inactive are the calls of the source. The calls are words filed in the database; no cut-off is given here.
Experiments:
[1] = target: T1, Amyloid-beta precursor protein (Homo sapiens, UniProt P05067); assay: Inhibition of amyloid beta (1 to 42) (unknown origin) aggregation at 100 uM incubated at 37 degC for 16 hrs by thioflavin T fluorescence assay
Outline: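 Aβ42 prepared at 40 μM in DMSO plus PBS (0.01 M, pH 6.6), mixed 2:1:1 with sample and 80 μM ThT stock. Shaken 15 min, incubated at 37 °C for 16 h, then ThT fluorescence read. Inhibition = (F0−Fi)/F0×100 against no-sample wells. Three independent experiments.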

[2] = target: T1, Amyloid-beta precursor protein; assay: Inhibition of amyloid beta (1 to 42) (unknown origin) aggregation incubated at 37 degC for 16 hrs by thioflavin T fluorescence assay
Outline: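 Aβ42 at 40 μM (in DMSO/PBS pH 6.6), mixed 2:1:1 with sample and 80 μM ThT stock, shaken 15 min, then held at 37 °C for 16 h. Read by ThT fluorescence. IC50 measured only for samples with ≥60% inhibition: six concentrations, three independent experiments, mean % inhibition fitted to a four-parameter variable-slope log(inhibitor)–response curve.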

[3] = test system: Drosophila; assay: Enhancement of short-term memory in Drosophila w1118 (isoCJ1) P35*H29.3 model of human Abeta42 transgenic Alzheimer's disease model assessed as increase in performance index at 100 uM fed to flies for 7 days by Pavlovian olfactory learning method; assay type: functional, organism-based
Outline: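 Male flies: elav-GAL4c155 (P35) × UAS-Aβ42 (H29.3) F1, with 2U*H29.3 as normal controls. Newly hatched flies kept about 120 per vial and reared at 28 °C, 42% RH. Fed 100 μM (from 10 mM stock) in 50 μL daily for 4 h, days 2–8. Controls got matching DMSO. Pavlovian olfactory learning done in the dark at 24 °C, 70% RH. Read-out is performance index; two vials per PI.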

T1 sequence (P05067 whole entry): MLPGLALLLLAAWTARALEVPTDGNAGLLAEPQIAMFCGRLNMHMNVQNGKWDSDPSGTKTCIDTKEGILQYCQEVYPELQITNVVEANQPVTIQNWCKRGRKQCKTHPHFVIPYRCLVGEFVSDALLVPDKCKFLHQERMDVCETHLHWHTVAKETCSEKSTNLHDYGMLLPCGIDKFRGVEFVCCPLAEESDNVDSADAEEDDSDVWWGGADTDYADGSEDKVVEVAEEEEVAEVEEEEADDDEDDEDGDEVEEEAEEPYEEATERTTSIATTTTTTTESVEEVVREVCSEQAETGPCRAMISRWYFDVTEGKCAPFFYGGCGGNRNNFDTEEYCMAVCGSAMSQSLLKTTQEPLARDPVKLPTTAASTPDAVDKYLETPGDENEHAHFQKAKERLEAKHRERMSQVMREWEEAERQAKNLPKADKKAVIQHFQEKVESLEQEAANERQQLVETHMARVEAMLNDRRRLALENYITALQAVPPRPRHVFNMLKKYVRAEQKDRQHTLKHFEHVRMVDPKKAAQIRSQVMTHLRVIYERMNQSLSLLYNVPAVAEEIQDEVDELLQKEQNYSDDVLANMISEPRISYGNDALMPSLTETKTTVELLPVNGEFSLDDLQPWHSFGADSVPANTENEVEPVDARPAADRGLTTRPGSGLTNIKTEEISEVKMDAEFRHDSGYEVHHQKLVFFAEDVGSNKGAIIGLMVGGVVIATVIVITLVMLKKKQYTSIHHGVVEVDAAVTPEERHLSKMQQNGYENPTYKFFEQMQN

SMILES: O=C(O[C@@H]1Cc2c(O)cc(O)cc2O[C@@H]1c1cc(O)c(O)c(O)c1)c1cc(O)c(O)c(O)c1 [EPIGALOCATECHIN GALLATE]
- inhibition [1]: 95.1%
- IC50 [2]: 0.5 µM

SMILES: C[C@@]12c3ccc4c(c3C(=O)c3occ(c31)C(=O)C[C@H]2O)CCC4=O [DEMETHOXYVIRIDIN]
- IC50 [2]: 13.4 µM

SMILES: C[C@@]12c3ccc4c(c3C(=O)c3occ(c31)[C@@H](O)C[C@@H]2O)CCC4=O
- Activity [3]: Active
- inhibition [1]: 99%
- IC50 [2]: 10.1 µM

SMILES: C[C@]12CC[C@H](O)c3coc(c31)C(=O)C1=C2[C@@H](O)C[C@]2(C)C(=O)CC[C@@H]12
- Activity [3]: Active
- inhibition [1]: 54.6%

SMILES: C[C@]1(O)c2ccc3c(c2C(=O)c2occ(CCO)c21)CCC3=O
- Activity [3]: Active
- inhibition [1]: 62.8%
- IC50 [2]: 34.3 µM

SMILES: C[C@]1(O)c2ccc3c(c2C(=O)c2occ(CCCO)c21)CCC3=O
- Activity [3]: Active
- inhibition [1]: 89.5%
- IC50 [2]: 28 µM

SMILES: C[C@@]12C(=O)CC[C@H]1C1=C(C[C@H]2O)[C@@]2(C)CC[C@H](O)c3coc(c32)C1=O
- Activity [3]: Active
- inhibition [1]: 70.4%
- IC50 [2]: 43.5 µM

SMILES: C[C@@]1(O)c2ccc3c(c2C(=O)c2occ([C@@H](O)CCO)c21)CCC3=O
- Activity [3]: Active
- inhibition [1]: 80.5%
- IC50 [2]: 71.9 µM

SMILES: C[C@]12CCC(=O)c3coc(c31)C(=O)C1=C2[C@@H](O)C[C@]2(C)C(=O)CC[C@@H]12
- Activity [3]: Active
- inhibition [1]: 98.8%
- IC50 [2]: 1.2 µM

SMILES: C[C@]1(O)c2ccc3c(c2C(=O)c2occ([C@@H](O)CCO)c21)CCC3=O
- Activity [3]: Active
- inhibition [1]: 63.5%
- IC50 [2]: 95.9 µM
